In ChEMBL document CHEMBL3864121, “Development of ebsulfur analogues as potent antibacterials against methicillin-resistant Staphylococcus aureus” (Bioorg Med Chem, 2016):
Values after ≈ are worked out from the molar mass of the structure shown. Active and inactive are the calls of the source. The calls are words filed in the database; no cut-off is given here.

How the values were obtained:
Assay type in all cases: functional
Staphylococcus aureus [1] = experiment: Antibacterial activity against methicillin-sensitive Staphylococcus aureus ATCC 6538 measured after overnight incubation by broth double-dilution method
Procedure, shortened: (§1)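 MIC by broth double-dilution in liquid Mueller-Hinton medium. Values are reported in µg/mL.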

Staphylococcus aureus [2] = experiment: Antibacterial activity against methicillin-sensitive Staphylococcus aureus ATCC 25923 measured after overnight incubation by broth double-dilution method; procedure, shortened: as §1
Staphylococcus aureus [3] = experiment: Antibacterial activity against methicillin-sensitive Staphylococcus aureus ATCC 29213 measured after overnight incubation by broth double-dilution method; procedure, shortened: as §1
Staphylococcus aureus [4] = experiment: Antibacterial activity against methicillin-resistant Staphylococcus aureus ATCC 33591 measured after overnight incubation by broth double-dilution method; procedure, shortened: as §1
Staphylococcus aureus [5] = experiment: Antibacterial activity against methicillin-resistant Staphylococcus aureus 1 measured after overnight incubation by broth double-dilution method; procedure, shortened: as §1
Staphylococcus aureus [6] = experiment: Antibacterial activity against methicillin-resistant Staphylococcus aureus 2 measured after overnight incubation by broth double-dilution method; procedure, shortened: as §1
Staphylococcus aureus [7] = experiment: Antibacterial activity against methicillin-resistant Staphylococcus aureus BRS3 measured after overnight incubation by broth double-dilution method; procedure, shortened: as §1
Staphylococcus aureus [8] = experiment: Antibacterial activity against methicillin-resistant Staphylococcus aureus C1 measured after overnight incubation by broth double-dilution method; procedure, shortened: as §1
Staphylococcus aureus [9] = experiment: Antibacterial activity against methicillin-resistant Staphylococcus aureus C2 measured after overnight incubation by broth double-dilution method; procedure, shortened: as §1
Staphylococcus aureus [10] = experiment: Antibacterial activity against methicillin-resistant Staphylococcus aureus C7 measured after overnight incubation by broth double-dilution method; procedure, shortened: as §1
Staphylococcus aureus [11] = experiment: Antibacterial activity against methicillin-resistant Staphylococcus aureus C14 measured after overnight incubation by broth double-dilution method; procedure, shortened: as §1
Staphylococcus aureus [12] = experiment: Antibacterial activity against methicillin-resistant Staphylococcus aureus C16 measured after overnight incubation by broth double-dilution method; procedure, shortened: as §1
Staphylococcus aureus [13] = experiment: Antibacterial activity against methicillin-resistant Staphylococcus aureus C19 measured after overnight incubation by broth double-dilution method; procedure, shortened: as §1
Staphylococcus aureus [14] = experiment: Antibacterial activity against methicillin-resistant Staphylococcus aureus G1 measured after overnight incubation by broth double-dilution method; procedure, shortened: as §1
Staphylococcus aureus [15] = experiment: Antibacterial activity against methicillin-resistant Staphylococcus aureus G6 measured after overnight incubation by broth double-dilution method; procedure, shortened: as §1
Staphylococcus aureus [16] = experiment: Antibacterial activity against methicillin-resistant Staphylococcus aureus G12 measured after overnight incubation by broth double-dilution method; procedure, shortened: as §1
Staphylococcus aureus [17] = experiment: Antibacterial activity against methicillin-resistant Staphylococcus aureus G14 measured after overnight incubation by broth double-dilution method; procedure, shortened: as §1
Staphylococcus aureus [18] = experiment: Antibacterial activity against methicillin-resistant Staphylococcus aureus NRS4 measured after overnight incubation by broth double-dilution method; procedure, shortened: as §1
Staphylococcus aureus [19] = experiment: Antibacterial activity against methicillin-resistant Staphylococcus aureus NRS51 measured after overnight incubation by broth double-dilution method; procedure, shortened: as §1
Staphylococcus aureus [20] = experiment: Antibacterial activity against methicillin-resistant Staphylococcus aureus NRS77 measured after overnight incubation by broth double-dilution method; procedure, shortened: as §1
Staphylococcus aureus [21] = experiment: Antibacterial activity against methicillin-resistant Staphylococcus aureus S14 measured after overnight incubation by broth double-dilution method; procedure, shortened: as §1
Staphylococcus aureus [22] = experiment: Antibacterial activity against methicillin-resistant Staphylococcus aureus S17 measured after overnight incubation by broth double-dilution method; procedure, shortened: as §1
Staphylococcus aureus [23] = experiment: Antibacterial activity against methicillin-resistant Staphylococcus aureus S22 measured after overnight incubation by broth double-dilution method; procedure, shortened: as §1
Staphylococcus aureus [24] = experiment: Antibacterial activity against methicillin-resistant Staphylococcus aureus S24 measured after overnight incubation by broth double-dilution method; procedure, shortened: as §1
Staphylococcus aureus [25] = experiment: Antibacterial activity against methicillin-resistant Staphylococcus aureus USA100 measured after overnight incubation by broth double-dilution method; procedure, shortened: as §1
Staphylococcus aureus [26] = experiment: Antibacterial activity against methicillin-resistant Staphylococcus aureus USA200 measured after overnight incubation by broth double-dilution method; procedure, shortened: as §1
Staphylococcus aureus [27] = experiment: Antibacterial activity against methicillin-resistant Staphylococcus aureus USA300 measured after overnight incubation by broth double-dilution method; procedure, shortened: as §1
Staphylococcus aureus [28] = experiment: Antibacterial activity against methicillin-resistant Staphylococcus aureus USA600 measured after overnight incubation by broth double-dilution method; procedure, shortened: as §1
[29] = test system: Staphylococcus epidermidis; experiment: Antibacterial activity against Staphylococcus epidermidis ATCC 35984 measured after overnight incubation by broth double-dilution method; details: RP62A
Procedure, shortened: (§2)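 MIC by broth double-dilution in Mueller-Hinton medium. Re-testing at the time-kill inoculum used 1×10^6 CFU/mL.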

Enterococcus faecalis [30] = experiment: Antibacterial activity against Enterococcus faecalis ATCC 29212 measured after overnight incubation by broth double-dilution method; procedure, shortened: as §2
Enterococcus faecalis [31] = experiment: Antibacterial activity against Enterococcus faecalis ATCC 49533 measured after overnight incubation by broth double-dilution method; procedure, shortened: as §2
Enterococcus faecium = experiment: Antibacterial activity against Enterococcus faecium BM4105-RF measured after overnight incubation by broth double-dilution method; procedure, shortened: as §1
Enterococcus = experiment: Antibacterial activity against Vancomycin-resistant Enterococcus measured after overnight incubation by broth double-dilution method; procedure, shortened: as §1
Listeria monocytogenes = experiment: Antibacterial activity against Listeria monocytogenes ATCC 19115 measured after overnight incubation by broth double-dilution method; procedure, shortened: as §2
[32] = test system: Mycolicibacterium smegmatis; experiment: Antibacterial activity against Mycobacterium smegmatis MC2-155 measured after overnight incubation by broth double-dilution method; details: str. MC2 155; procedure, shortened: as §1
Staphylococcus aureus [33] = experiment: Antibacterial activity against methicillin-resistant Staphylococcus aureus S22 using 1 10^6CFU/ml measured after overnight incubation by broth double-dilution method

SMILES	MIC (Staphylococcus aureus [1]) [µg/mL]	MIC (Staphylococcus aureus [2]) [µg/mL]	MIC (Staphylococcus aureus [3]) [µg/mL]	MIC (Staphylococcus aureus [4]) [µg/mL]	MIC (Staphylococcus aureus [5]) [µg/mL]	MIC (Staphylococcus aureus [6]) [µg/mL]	MIC (Staphylococcus aureus [7]) [µg/mL]	MIC (Staphylococcus aureus [8]) [µg/mL]	MIC (Staphylococcus aureus [9]) [µg/mL]	MIC (Staphylococcus aureus [10]) [µg/mL]	MIC (Staphylococcus aureus [11]) [µg/mL]	MIC (Staphylococcus aureus [12]) [µg/mL]	MIC (Staphylococcus aureus [13]) [µg/mL]	MIC (Staphylococcus aureus [14]) [µg/mL]	MIC (Staphylococcus aureus [15]) [µg/mL]	MIC (Staphylococcus aureus [16]) [µg/mL]	MIC (Staphylococcus aureus [17]) [µg/mL]	MIC (Staphylococcus aureus [18]) [µg/mL]	MIC (Staphylococcus aureus [19]) [µg/mL]	MIC (Staphylococcus aureus [20]) [µg/mL]	further results
O=c1c2ccccc2sn1-c1cccc(Br)c1	7.8 (≈ 25.5 µM)	7.8 (≈ 25.5 µM)	3.9 (≈ 12.7 µM)	2 (≈ 6.53 µM)	7.8 (≈ 25.5 µM)	3.9 (≈ 12.7 µM)	7.8 (≈ 25.5 µM)	3.9 (≈ 12.7 µM)	3.9 (≈ 12.7 µM)	3.9 (≈ 12.7 µM)	7.8 (≈ 25.5 µM)	3.9 (≈ 12.7 µM)	3.9 (≈ 12.7 µM)	3.9 (≈ 12.7 µM)	3.9 (≈ 12.7 µM)	7.8 (≈ 25.5 µM)	7.8 (≈ 25.5 µM)	7.8 (≈ 25.5 µM)	3.9 (≈ 12.7 µM)	3.9 (≈ 12.7 µM)	MIC (Staphylococcus aureus [21]): 0.5 µg/mL (≈ 1.63 µM); MIC (Staphylococcus aureus [22]): 3.9 µg/mL (≈ 12.7 µM); MIC (Staphylococcus aureus [23]): > 125 µg/mL; MIC (Staphylococcus aureus [24]): 3.9 µg/mL (≈ 12.7 µM); MIC (Staphylococcus aureus [25]): 3.9 µg/mL (≈ 12.7 µM); MIC (Staphylococcus aureus [26]): 7.8 µg/mL (≈ 25.5 µM); MIC (Staphylococcus aureus [27]): 3.9 µg/mL (≈ 12.7 µM); MIC (Staphylococcus aureus [28]): 7.8 µg/mL (≈ 25.5 µM); MIC [29]: 3.9 µg/mL (≈ 12.7 µM); MIC (Enterococcus faecalis [30]): 15.6 µg/mL (≈ 50.9 µM); MIC (Enterococcus faecalis [31]): > 125 µg/mL; MIC (Enterococcus faecium): 15.6 µg/mL (≈ 50.9 µM); MIC (Enterococcus): 7.8 µg/mL (≈ 25.5 µM); MIC (Listeria monocytogenes): 3.9 µg/mL (≈ 12.7 µM); MIC [32]: 3.9 µg/mL (≈ 12.7 µM); Activity (Staphylococcus aureus [33]): Active
O=c1c2ccccc2sn1CCCc1ccccc1	3.9 (≈ 14.5 µM)	2 (≈ 7.42 µM)	2 (≈ 7.42 µM)	1 (≈ 3.71 µM)	0.5 (≈ 1.86 µM)	2 (≈ 7.42 µM)	3.9 (≈ 14.5 µM)	2 (≈ 7.42 µM)	2 (≈ 7.42 µM)	2 (≈ 7.42 µM)	3.9 (≈ 14.5 µM)	3.9 (≈ 14.5 µM)	2 (≈ 7.42 µM)	0.5 (≈ 1.86 µM)	2 (≈ 7.42 µM)	2 (≈ 7.42 µM)	2 (≈ 7.42 µM)	2 (≈ 7.42 µM)	2 (≈ 7.42 µM)	2 (≈ 7.42 µM)	MIC (Staphylococcus aureus [21]): ≤ 0.25 µg/mL; MIC (Staphylococcus aureus [22]): 2 µg/mL (≈ 7.42 µM); MIC (Staphylococcus aureus [23]): 3.9 µg/mL (≈ 14.5 µM); MIC (Staphylococcus aureus [24]): 2 µg/mL (≈ 7.42 µM); MIC (Staphylococcus aureus [25]): 2 µg/mL (≈ 7.42 µM); MIC (Staphylococcus aureus [26]): 3.9 µg/mL (≈ 14.5 µM); MIC (Staphylococcus aureus [27]): 2 µg/mL (≈ 7.42 µM); MIC (Staphylococcus aureus [28]): 3.9 µg/mL (≈ 14.5 µM); MIC [29]: 2 µg/mL (≈ 7.42 µM); MIC (Enterococcus faecalis [30]): 15.6 µg/mL (≈ 57.9 µM); MIC (Enterococcus faecalis [31]): > 125 µg/mL; MIC (Enterococcus faecium): 15.6 µg/mL (≈ 57.9 µM); MIC (Enterococcus): 0.5 µg/mL (≈ 1.86 µM); MIC (Listeria monocytogenes): 2 µg/mL (≈ 7.42 µM); MIC [32]: 3.9 µg/mL (≈ 14.5 µM)
O=c1c2ccccc2sn1C1CCCCC1	7.8 (≈ 33.4 µM)	3.9 (≈ 16.7 µM)	3.8 (≈ 16.3 µM)	2 (≈ 8.57 µM)	2 (≈ 8.57 µM)	3.9 (≈ 16.7 µM)	7.8 (≈ 33.4 µM)	2 (≈ 8.57 µM)	3.9 (≈ 16.7 µM)	3.9 (≈ 16.7 µM)	2 (≈ 8.57 µM)	3.9 (≈ 16.7 µM)	3.9 (≈ 16.7 µM)	2 (≈ 8.57 µM)	3.9 (≈ 16.7 µM)	3.9 (≈ 16.7 µM)	3.9 (≈ 16.7 µM)	3.9 (≈ 16.7 µM)	3.9 (≈ 16.7 µM)	3.9 (≈ 16.7 µM)	MIC (Staphylococcus aureus [21]): 0.5 µg/mL (≈ 2.14 µM); MIC (Staphylococcus aureus [22]): 7.8 µg/mL (≈ 33.4 µM); MIC (Staphylococcus aureus [23]): 7.8 µg/mL (≈ 33.4 µM); MIC (Staphylococcus aureus [24]): 3.9 µg/mL (≈ 16.7 µM); MIC (Staphylococcus aureus [25]): 7.8 µg/mL (≈ 33.4 µM); MIC (Staphylococcus aureus [26]): 7.8 µg/mL (≈ 33.4 µM); MIC (Staphylococcus aureus [27]): 7.8 µg/mL (≈ 33.4 µM); MIC (Staphylococcus aureus [28]): 7.8 µg/mL (≈ 33.4 µM); MIC [29]: 2 µg/mL (≈ 8.57 µM); MIC (Enterococcus faecalis [30]): > 125 µg/mL; MIC (Enterococcus faecalis [31]): > 125 µg/mL; MIC (Enterococcus faecium): > 125 µg/mL; MIC (Enterococcus): 2 µg/mL (≈ 8.57 µM); MIC (Listeria monocytogenes): 3.9 µg/mL (≈ 16.7 µM); MIC [32]: 2 µg/mL (≈ 8.57 µM)
CC(C)CCn1sc2ccccc2c1=O	3.9 (≈ 17.6 µM)	> 125	3.9 (≈ 17.6 µM)	> 125	3.9 (≈ 17.6 µM)	7.8 (≈ 35.2 µM)	3.9 (≈ 17.6 µM)	3.9 (≈ 17.6 µM)	3.9 (≈ 17.6 µM)	3.9 (≈ 17.6 µM)	3.9 (≈ 17.6 µM)	7.8 (≈ 35.2 µM)	3.9 (≈ 17.6 µM)	2 (≈ 9.04 µM)	3.9 (≈ 17.6 µM)	3.9 (≈ 17.6 µM)	7.8 (≈ 35.2 µM)	3.9 (≈ 17.6 µM)	7.8 (≈ 35.2 µM)	3.9 (≈ 17.6 µM)	MIC (Staphylococcus aureus [21]): 1 µg/mL (≈ 4.52 µM); MIC (Staphylococcus aureus [22]): 3.9 µg/mL (≈ 17.6 µM); MIC (Staphylococcus aureus [23]): 7.8 µg/mL (≈ 35.2 µM); MIC (Staphylococcus aureus [24]): 3.9 µg/mL (≈ 17.6 µM); MIC (Staphylococcus aureus [25]): 7.8 µg/mL (≈ 35.2 µM); MIC (Staphylococcus aureus [26]): 7.8 µg/mL (≈ 35.2 µM); MIC (Staphylococcus aureus [27]): 7.8 µg/mL (≈ 35.2 µM); MIC (Staphylococcus aureus [28]): 7.8 µg/mL (≈ 35.2 µM); MIC [29]: 3.9 µg/mL (≈ 17.6 µM); MIC (Enterococcus faecalis [30]): 7.8 µg/mL (≈ 35.2 µM); MIC (Enterococcus faecalis [31]): 15.6 µg/mL (≈ 70.5 µM); MIC (Enterococcus faecium): 7.8 µg/mL (≈ 35.2 µM); MIC (Enterococcus): 2 µg/mL (≈ 9.04 µM); MIC (Listeria monocytogenes): > 125 µg/mL; MIC [32]: 3.9 µg/mL (≈ 17.6 µM)
